Results from ChEMBL document CHEMBL3745597, “Fragment-Based Discovery of Subtype-Selective Adenosine Receptor Ligands from Homology Models” (J Med Chem, 2015).
Active and inactive are the calls of the source. No cut-off for these calls is given here.

Columns and labels:
[1] = molecular target: Adenosine receptors; A1 & A3 (Homo sapiens) (UniProt P30542+P0DMS8); assay: Selectivity ratio of Ki for human adenosine A1 receptor expressed in CHO cells to Ki for human adenosine A3 receptor expressed in CHO CRE-SPAP cells; type: functional, cell-based
How it was run: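 Ratio of Ki at A1AR to Ki at A3AR. Both Ki values come from the live-cell CA200645 competition assay (25 nM tracer, 1 h, 37°C), with Cheng-Prusoff correction using KD 17.0 nM (A1) and 3.11 nM (A3).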

Adenosine receptor A1 = molecular target: T1, Adenosine receptor A1 (Homo sapiens, UniProt P30542); assay: Displacement of CA200645 from human adenosine A1 receptor expressed in CHO cells incubated for 1 hr by fluorescence analysis; type: cell-based
T1 sequence (P30542 whole entry): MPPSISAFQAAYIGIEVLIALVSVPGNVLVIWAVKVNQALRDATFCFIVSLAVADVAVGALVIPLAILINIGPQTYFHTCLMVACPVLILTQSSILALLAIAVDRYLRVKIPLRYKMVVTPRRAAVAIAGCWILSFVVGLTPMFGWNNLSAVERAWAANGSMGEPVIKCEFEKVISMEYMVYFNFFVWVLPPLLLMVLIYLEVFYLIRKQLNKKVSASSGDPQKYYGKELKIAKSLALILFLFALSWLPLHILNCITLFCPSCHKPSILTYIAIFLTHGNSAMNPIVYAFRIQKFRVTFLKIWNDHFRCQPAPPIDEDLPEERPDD
How it was run: (§1)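 Live confluent CHO cells expressing A1AR or A3AR were washed into HEPES-buffered saline, pH 7.4. Increasing concentrations of competitor were added with 25 nM fluorescent xanthine ligand CA200645 and incubated 1 h at 37°C, then imaged for total intensity. IC50 was converted to Ki by Cheng-Prusoff using ligand KD 17.0 nM (A1) or 3.11 nM (A3). Values are mean of n experiments run in duplicate.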

Adenosine receptor A3 [2] = molecular target: T2, Adenosine receptor A3 (Homo sapiens, UniProt P0DMS8); assay: Displacement of CA200645 from human adenosine A3 receptor expressed in CHO CRE-SPAP cells incubated for 1 hr by fluorescence analysis; type: cell-based; how it was run: as §1
T2 sequence (P0DMS8 whole entry, looked up): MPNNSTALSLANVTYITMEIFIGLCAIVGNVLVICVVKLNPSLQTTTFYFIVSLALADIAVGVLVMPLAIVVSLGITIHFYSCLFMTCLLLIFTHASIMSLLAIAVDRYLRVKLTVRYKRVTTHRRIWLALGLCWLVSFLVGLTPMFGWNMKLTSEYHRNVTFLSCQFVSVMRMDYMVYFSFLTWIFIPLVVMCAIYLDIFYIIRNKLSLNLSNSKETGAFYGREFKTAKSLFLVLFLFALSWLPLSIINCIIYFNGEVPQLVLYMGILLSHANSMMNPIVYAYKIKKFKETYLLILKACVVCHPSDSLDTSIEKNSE

Adenosine receptor A2a [3] = molecular target: T3, Adenosine receptor A2a (Homo sapiens, UniProt P29274); assay: Displacement of [3H]-ZM241385 from human adenosine A2A receptor expressed in HeLa cells; type: cell-based
T3 sequence (P29274 whole entry): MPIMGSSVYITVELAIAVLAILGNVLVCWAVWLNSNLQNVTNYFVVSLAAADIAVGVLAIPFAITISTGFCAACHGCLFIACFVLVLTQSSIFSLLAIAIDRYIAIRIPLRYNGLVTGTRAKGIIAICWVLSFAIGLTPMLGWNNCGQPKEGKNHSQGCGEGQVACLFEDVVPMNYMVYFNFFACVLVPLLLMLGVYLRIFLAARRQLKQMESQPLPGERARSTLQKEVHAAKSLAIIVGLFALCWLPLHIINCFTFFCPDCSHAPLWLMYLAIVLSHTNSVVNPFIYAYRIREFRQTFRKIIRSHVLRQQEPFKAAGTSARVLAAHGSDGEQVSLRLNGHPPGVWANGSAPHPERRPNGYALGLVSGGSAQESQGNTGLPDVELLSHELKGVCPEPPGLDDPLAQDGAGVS
How it was run: (§2)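 Human A2AAR expressed in transfected HeLa cells, with [3H]-ZM241385 as radioligand. Percent inhibition was measured at a single 10 µM concentration. Ki was determined only where displacement exceeded 50% at 10 µM.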

Adenosine receptor A3 [4] = molecular target: T2, Adenosine receptor A3; assay: Competitive antagonist activity at YFP linked human adenosine A3 receptor expressed in CHO CRE-SPAP cells assessed as inhibition of NECA-induced receptor internalization preincubated for 30 mins followed by addition of NECA measured after 60 mins by H33342 staining-based fluorescence analysis; type: cell-based
How it was run: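 Cells stably expressing YFP-tagged A3AR, serum-free DMEM/F12 with 2 mM L-glutamine, preincubated 30 min at 37°C with a fixed 10 µM antagonist or with medium only. Rising NECA concentrations were then added for 60 min. Cells were fixed in 3% paraformaldehyde, nuclei stained with H33342 and imaged confocally. Read-out was YFP granule count per cell. Antagonist KD came from the Gaddum dose-ratio equation, n=5 run in triplicate.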

HeLa = assay: Selectivity ratio of Ki for human adenosine A2A receptor expressed in HeLa cells to Ki for human adenosine A3 receptor expressed in CHO CRE-SPAP cells; type: cell-based
Adenosine receptor A2a [5] = molecular target: T3, Adenosine receptor A2a; assay: Displacement of [3H]-ZM241385 from human adenosine A2A receptor expressed in HeLa cells at 10 uM; type: cell-based; how it was run: as §2

Row | Structure (SMILES) | Ratio Ki [1] | Ki (Adenosine receptor A1) [µM] | Ki (Adenosine receptor A3 [2]; read-out: pKi (converted)) [µM] | Ki (Adenosine receptor A2a [3]) [µM] | Ki (Adenosine receptor A3 [2]; read-out: Ki) [µM] | Kd (Adenosine receptor A3 [4]) [µM] | Ratio Ki (HeLa) | Activity (Adenosine receptor A2a [5]) | pKi (Adenosine receptor A1; cho)
1 | CSc1sc(NC(=O)C=C(C)C)nc1C | 24 | 29.5 | 2.19 |  |  |  |  |  | 
2 | CCc1cc2c(O)nc(-c3ccncc3)nc2s1 | 14 | 22.9 | 2 |  |  |  |  |  | 
3 | O=C(Nc1nc(C2CC2)cs1)c1cc2ccccc2s1 | 101 | 3.72 | 0.0339 | 2.9 | 0.04 | 0.741 | 72 |  | 
4 | O=C(Nc1nc2ccccc2s1)c1cc2ccccc2s1 | 16 | 6.17 | 0.331 |  |  |  |  |  | 
5 | CCc1cc2c(=O)[nH]c(C3CC3)nc2s1 | 70 | 61.7 | 1.82 |  |  |  |  |  | 
6 | Cc1sc2nc(-c3ccoc3)[nH]c(=O)c2c1C | 4 | 1.95 | 0.398 |  |  |  |  |  | 
7 | O=C(Nc1nc2c(s1)CCC2)c1cc2ccccc2s1 | 5 | 2.82 | 0.38 |  |  |  |  |  | 
8 | O=c1[nH]c(-c2ccco2)nc2scc(-c3ccco3)c12 | 2 | 0.347 | 0.138 |  |  |  |  |  | 
9 | CCc1cc2c(O)ncnc2s1 | 6 | 75.9 | 13.5 |  |  |  |  |  | 
10 | O=C(Nc1ccc2[nH]ncc2c1)c1ccc[nH]1 | 1.2 | 3.16 | 2.4 |  |  |  |  |  | 
11 | CCc1cc2c(=O)[nH]c(-c3ccoc3)nc2s1 | 102 | 56.2 | 0.55 |  |  | 0.741 |  | inactive | 
12 | COc1cccc2sc(NC(=O)c3cc4ccccc4s3)nc12 | 34 | 3.09 | 0.11 |  | 0.12 |  |  |  | 
13 | CC(C)(C)C(=O)Nc1nc(C2CC2)cs1 | 2 | 12.3 | 4.9 |  |  |  |  |  | 
14 | CCc1cc2c(O)nc(N3CCCC3)nc2s1 | > 38 |  | 2.29 |  |  |  |  | inactive | > 4
15 | O=C(Nc1nc(C2CC2)cs1)c1ccoc1 | 29 | 2.95 | 0.105 |  | 0.12 |  |  | inactive | 
